ChEMBL document CHEMBL1151785, “Oleanolic acid and its derivatives: new inhibitor of protein tyrosine phosphatase 1B with cellular activities” (Bioorg Med Chem, 2008)
Active and inactive are the calls of the source. The rule behind the calls is not given here.

How the values were obtained:
[1] = target: T1, Tyrosine-protein phosphatase non-receptor type 1 (Homo sapiens, UniProt P18031); assay: Inhibition of PTP1B by pNPP assay
T1 sequence (P18031 whole entry): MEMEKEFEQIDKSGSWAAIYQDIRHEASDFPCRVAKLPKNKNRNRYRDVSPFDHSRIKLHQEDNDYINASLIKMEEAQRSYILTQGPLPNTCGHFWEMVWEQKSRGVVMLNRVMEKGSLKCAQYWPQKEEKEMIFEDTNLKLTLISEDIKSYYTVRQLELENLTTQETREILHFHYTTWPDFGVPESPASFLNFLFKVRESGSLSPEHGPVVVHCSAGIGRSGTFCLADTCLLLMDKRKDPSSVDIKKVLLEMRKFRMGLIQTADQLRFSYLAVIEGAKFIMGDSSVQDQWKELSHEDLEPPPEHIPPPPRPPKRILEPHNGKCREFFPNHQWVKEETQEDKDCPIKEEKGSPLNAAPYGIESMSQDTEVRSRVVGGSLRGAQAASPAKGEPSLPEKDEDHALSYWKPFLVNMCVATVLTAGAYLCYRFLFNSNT

[2] = target: T2, Tyrosine-protein phosphatase non-receptor type 2 (Homo sapiens, UniProt P17706); assay: Inhibition of TCPTP by pNPP assay
T2 sequence (P17706 whole entry): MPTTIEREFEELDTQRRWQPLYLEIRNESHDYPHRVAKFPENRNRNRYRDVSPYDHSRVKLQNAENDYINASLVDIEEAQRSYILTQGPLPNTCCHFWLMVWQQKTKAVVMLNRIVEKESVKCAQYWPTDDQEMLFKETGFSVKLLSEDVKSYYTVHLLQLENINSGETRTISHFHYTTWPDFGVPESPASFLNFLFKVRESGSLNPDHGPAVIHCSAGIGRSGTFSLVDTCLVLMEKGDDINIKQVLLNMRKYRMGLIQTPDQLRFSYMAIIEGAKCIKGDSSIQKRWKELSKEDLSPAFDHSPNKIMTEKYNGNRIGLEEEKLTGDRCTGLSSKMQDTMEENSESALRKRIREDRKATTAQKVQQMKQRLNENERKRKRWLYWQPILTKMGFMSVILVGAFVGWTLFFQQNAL

[3] = target: Receptor-type tyrosine-protein phosphatase alpha (Homo sapiens, UniProt P18433); assay: Inhibition of human recombinant PTPalpha
Receptor-type tyrosine-protein phosphatase alpha, sequence (P18433 whole entry): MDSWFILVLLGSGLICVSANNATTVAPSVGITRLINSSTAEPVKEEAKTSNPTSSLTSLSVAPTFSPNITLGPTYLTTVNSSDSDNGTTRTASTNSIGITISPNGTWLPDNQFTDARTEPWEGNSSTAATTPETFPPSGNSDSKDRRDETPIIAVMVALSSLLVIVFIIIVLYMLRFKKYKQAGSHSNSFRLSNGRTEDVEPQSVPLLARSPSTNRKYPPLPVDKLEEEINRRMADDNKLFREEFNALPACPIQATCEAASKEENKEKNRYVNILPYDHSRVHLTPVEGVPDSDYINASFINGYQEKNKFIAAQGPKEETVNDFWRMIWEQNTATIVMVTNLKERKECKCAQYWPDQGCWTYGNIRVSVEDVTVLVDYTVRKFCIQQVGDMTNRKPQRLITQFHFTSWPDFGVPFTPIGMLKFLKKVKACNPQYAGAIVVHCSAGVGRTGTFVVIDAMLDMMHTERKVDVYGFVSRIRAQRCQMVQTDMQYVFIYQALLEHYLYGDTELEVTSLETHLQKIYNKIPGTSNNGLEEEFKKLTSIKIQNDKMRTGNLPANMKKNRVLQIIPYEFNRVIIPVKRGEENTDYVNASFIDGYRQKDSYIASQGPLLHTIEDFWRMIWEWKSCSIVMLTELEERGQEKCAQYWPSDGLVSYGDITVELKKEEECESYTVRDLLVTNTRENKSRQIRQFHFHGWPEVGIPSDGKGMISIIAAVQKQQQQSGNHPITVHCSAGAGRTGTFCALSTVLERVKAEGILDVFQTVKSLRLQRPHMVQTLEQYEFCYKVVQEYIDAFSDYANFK

[4] = target: Receptor-type tyrosine-protein phosphatase F (Homo sapiens, UniProt P10586); assay: Inhibition of human recombinant LAR
Receptor-type tyrosine-protein phosphatase F, sequence (P10586 whole entry): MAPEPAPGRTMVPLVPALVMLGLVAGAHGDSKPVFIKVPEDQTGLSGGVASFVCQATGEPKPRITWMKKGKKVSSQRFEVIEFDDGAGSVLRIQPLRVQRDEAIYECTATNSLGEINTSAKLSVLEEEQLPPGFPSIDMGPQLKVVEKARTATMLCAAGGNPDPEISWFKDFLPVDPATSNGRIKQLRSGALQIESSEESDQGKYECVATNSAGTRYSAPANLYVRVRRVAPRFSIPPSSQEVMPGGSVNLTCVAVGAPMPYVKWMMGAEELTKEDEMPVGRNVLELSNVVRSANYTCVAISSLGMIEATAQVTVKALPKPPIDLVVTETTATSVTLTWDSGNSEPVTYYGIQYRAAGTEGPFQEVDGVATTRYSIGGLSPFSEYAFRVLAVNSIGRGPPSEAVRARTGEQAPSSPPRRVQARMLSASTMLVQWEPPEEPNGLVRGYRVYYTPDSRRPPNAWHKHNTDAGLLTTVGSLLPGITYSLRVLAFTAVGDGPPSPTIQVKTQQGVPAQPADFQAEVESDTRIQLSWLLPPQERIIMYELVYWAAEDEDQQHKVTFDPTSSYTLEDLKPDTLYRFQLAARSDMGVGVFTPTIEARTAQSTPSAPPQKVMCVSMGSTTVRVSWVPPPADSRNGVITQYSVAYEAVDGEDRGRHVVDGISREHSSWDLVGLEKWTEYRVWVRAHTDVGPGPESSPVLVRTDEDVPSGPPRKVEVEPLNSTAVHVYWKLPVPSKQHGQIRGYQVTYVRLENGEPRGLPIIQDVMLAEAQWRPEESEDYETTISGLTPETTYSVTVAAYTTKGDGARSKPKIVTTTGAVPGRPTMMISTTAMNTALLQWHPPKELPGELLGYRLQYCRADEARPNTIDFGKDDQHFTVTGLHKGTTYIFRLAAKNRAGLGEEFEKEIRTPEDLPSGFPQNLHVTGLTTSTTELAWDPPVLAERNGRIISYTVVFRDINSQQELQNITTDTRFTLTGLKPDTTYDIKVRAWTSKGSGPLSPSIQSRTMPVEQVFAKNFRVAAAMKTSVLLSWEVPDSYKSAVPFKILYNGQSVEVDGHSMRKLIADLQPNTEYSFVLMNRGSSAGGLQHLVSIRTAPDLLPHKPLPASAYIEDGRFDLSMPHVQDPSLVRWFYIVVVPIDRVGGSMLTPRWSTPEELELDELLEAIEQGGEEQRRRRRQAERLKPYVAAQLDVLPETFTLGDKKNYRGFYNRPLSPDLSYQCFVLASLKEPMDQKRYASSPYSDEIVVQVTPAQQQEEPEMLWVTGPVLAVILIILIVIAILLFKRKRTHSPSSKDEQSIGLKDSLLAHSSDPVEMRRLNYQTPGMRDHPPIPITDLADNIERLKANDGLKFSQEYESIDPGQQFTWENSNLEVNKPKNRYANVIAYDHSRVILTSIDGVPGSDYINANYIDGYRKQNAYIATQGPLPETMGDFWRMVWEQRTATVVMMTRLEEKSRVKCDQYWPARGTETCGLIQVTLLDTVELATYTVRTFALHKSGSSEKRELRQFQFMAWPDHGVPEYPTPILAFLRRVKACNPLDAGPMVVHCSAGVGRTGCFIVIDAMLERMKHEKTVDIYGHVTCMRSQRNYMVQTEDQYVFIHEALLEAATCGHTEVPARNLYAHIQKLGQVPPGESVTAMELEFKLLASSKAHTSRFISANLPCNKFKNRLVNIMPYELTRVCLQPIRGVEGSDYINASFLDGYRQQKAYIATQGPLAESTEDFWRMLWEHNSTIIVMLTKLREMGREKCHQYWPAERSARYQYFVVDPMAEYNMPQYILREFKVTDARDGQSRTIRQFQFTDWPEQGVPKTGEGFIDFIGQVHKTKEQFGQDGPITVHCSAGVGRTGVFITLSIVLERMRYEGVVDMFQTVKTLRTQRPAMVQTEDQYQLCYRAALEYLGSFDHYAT

[5] = target: Receptor-type tyrosine-protein phosphatase epsilon (Homo sapiens, UniProt P23469); assay: Inhibition of human recombinant PTPepsilon
Receptor-type tyrosine-protein phosphatase epsilon, sequence (P23469 whole entry): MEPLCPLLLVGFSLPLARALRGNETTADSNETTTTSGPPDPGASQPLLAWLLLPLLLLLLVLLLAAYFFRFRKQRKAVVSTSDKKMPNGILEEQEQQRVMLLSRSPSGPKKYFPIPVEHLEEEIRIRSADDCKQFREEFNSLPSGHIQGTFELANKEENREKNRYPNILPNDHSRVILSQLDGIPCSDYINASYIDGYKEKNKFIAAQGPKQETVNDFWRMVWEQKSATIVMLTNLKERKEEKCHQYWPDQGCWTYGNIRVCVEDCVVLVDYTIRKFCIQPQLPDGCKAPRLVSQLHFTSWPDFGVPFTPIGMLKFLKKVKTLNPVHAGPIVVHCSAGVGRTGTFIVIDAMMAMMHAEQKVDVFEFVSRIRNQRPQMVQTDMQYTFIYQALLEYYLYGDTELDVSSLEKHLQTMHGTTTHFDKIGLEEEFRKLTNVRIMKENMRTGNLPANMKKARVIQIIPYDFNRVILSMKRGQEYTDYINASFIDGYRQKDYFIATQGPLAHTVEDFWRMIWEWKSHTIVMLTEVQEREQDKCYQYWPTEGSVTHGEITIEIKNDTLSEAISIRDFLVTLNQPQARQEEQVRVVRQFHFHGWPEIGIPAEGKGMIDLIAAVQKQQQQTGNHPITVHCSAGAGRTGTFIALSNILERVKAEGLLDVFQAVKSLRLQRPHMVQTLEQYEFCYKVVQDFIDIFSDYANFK

[6] = target: Tyrosine-protein phosphatase non-receptor type 6 (Homo sapiens, UniProt P29350); assay: Inhibition of human recombinant SHP1
Tyrosine-protein phosphatase non-receptor type 6, sequence (P29350 whole entry): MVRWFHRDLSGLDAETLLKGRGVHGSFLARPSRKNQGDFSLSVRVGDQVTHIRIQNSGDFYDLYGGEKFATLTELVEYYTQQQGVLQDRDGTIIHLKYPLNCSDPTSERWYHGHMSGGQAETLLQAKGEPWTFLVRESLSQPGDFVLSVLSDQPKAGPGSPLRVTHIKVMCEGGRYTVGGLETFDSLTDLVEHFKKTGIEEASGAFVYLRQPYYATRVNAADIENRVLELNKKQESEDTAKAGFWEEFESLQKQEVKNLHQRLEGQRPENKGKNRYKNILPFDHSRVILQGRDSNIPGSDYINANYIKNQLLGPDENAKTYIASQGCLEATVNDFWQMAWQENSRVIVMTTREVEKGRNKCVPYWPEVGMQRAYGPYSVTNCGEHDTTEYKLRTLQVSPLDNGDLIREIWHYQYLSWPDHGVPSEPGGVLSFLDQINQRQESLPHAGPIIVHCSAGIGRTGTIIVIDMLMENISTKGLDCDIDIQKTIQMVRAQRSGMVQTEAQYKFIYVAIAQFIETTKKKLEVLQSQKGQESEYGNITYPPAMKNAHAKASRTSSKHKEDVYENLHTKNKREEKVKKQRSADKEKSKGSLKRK

[7] = Selectivity for PTP1B to human recombinant SHP1
L6 [8] = assay: Increase in glucose uptake in rat L6 cells at 1 uM after 3 hrs in presence of insulin relative to basal; type: functional; details: in the assay text read “after 2.5 hrs” for “after 3 hrs”
Summary of the method: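 Differentiated rat L6 myotubes (day 5) were serum-starved 2 h, exposed to 1.0 µM compound for 2.5 h, then stimulated 30 min with 1, 10 or 100 nM insulin. 2-Deoxy[1,2-3H]glucose uptake was read over 10 min (0.1 mM glucose, HEPES saline pH 7.4). Radioactivity from 0.1% Triton lysates was normalised to protein and expressed relative to basal/DMSO-treated cells.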

L6 [9] = assay: Increase in glucose uptake in rat L6 cells at 1 uM after 3 hrs in absence of insulin relative to basal; type: functional
Summary of the method: (§1)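 Rat L6 myoblasts grown in α-DMEM with 10% FBS at 37 °C under 5% CO2, then differentiated in α-DMEM with 2% FBS. Used as myotubes on day 5 after 2 h serum-free starvation (0.2% BSA). Compound at 250 nM–2 µM for 3 h without insulin. 2-Deoxy[1,2-3H]glucose uptake measured over 10 min in HEPES saline, pH 7.4, 0.1 mM glucose. Lysate counts normalised to protein, given as % of basal/0.2% DMSO cells.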

[10] = target: Insulin receptor (Homo sapiens) (UniProt P06213); assay: Increase in human IRbeta phosphorylation expressed in CHO cells; type: cell-based
Summary of the method: (§2)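 CHO cells stably carrying human insulin receptor were grown near-confluent, then starved 2 h in serum-free Ham's F-12. Compound was given for 3 h, followed by 10 nM insulin for 10 min. Lysates were run on 8% SDS-PAGE and western blotted for phospho-IR (Tyr1162/1163), phospho-Akt (Ser473) and β-actin, with ECL detection.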

[11] = target: RAC-alpha serine/threonine-protein kinase (Homo sapiens) (UniProt P31749); assay: Increase in human Akt phosphorylation expressed in CHO cells; type: cell-based; summary of the method: as §2
RAC-alpha serine/threonine-protein kinase (Homo sapiens), sequence (P31749 whole entry): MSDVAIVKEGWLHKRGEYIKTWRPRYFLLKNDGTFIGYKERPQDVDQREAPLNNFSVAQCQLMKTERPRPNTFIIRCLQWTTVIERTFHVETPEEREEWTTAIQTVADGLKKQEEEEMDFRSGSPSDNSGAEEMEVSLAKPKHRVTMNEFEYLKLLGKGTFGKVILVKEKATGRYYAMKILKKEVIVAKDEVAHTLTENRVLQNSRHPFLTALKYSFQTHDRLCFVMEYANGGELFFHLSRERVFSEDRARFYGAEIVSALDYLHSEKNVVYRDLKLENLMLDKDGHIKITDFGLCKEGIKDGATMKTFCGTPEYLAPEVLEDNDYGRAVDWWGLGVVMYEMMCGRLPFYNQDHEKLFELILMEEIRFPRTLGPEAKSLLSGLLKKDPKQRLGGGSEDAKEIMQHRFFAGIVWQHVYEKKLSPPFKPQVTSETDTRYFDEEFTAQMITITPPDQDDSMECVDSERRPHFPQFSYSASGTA

L6 [12] = assay: Increase in glucose uptake in rat L6 cells after 3 hrs in absence of insulin; type: functional, cell-based; summary of the method: as §1

Row | IC50 [1] [µM] | IC50 [2] [µM] | IC50 [3] [µM] | IC50 [4] [µM] | IC50 [5] [µM] | IC50 [6] [µM] | Ratio [7] | Compound | further results
1 | 0.54 | 0.47 | > 40 | > 40 | > 40 | 4.05 | 2 | CC1(C)CC[C@]2(C(=O)O)CC[C@]3(C)C(=CC[C@@H]4[C@@]5(C)CC[C@H](OCc6ccc(C(=O)O)cc6)C(C)(C)[C@@H]5CC[C@]43C)[C@@H]2C1 | 
2 | 3.31 |  |  |  |  | 12.6 |  | CC1(C)CC[C@]2(C(=O)N[C@@H](Cc3ccccc3)C(=O)O)CC[C@]3(C)C(=CC[C@@H]4[C@@]5(C)CC[C@H](O)C(C)(C)[C@@H]5CC[C@]43C)[C@@H]2C1 | 
3 |  |  | > 40 | > 40 | > 40 |  |  | CC1(C)CC[C@]2(C(=O)O)CC[C@]3(C)C(=CC[C@@H]4[C@@]5(C)CC[C@H](O)C(C)(C)[C@@H]5CC[C@]43C)[C@@H]2C1 [OLEANOLIC_ACID] | 
4 | 0.57 | 0.63 | > 40 | > 40 | > 40 | 4.08 | 2 | CC1(C)CC[C@]2(CCCCC(=O)N[C@@H](Cc3ccccc3)C(=O)O)CC[C@]3(C)C(=CC[C@@H]4[C@@]5(C)CC[C@H](O)C(C)(C)[C@@H]5CC[C@]43C)[C@@H]2C1 | 
5 | 0.44 | 0.6 | > 40 | > 40 | > 40 | 0.71 | 2 | CC1(C)CC[C@]2(CCCCC(=O)NC(Cc3ccc4c(c3)OCO4)C(=O)O)CC[C@]3(C)C(=CC[C@@H]4[C@@]5(C)CC[C@H](O)C(C)(C)[C@@H]5CC[C@]43C)[C@@H]2C1 (stereo not given in full) | 
6 | 0.15 | 0.16 | > 40 | > 40 | > 40 | 0.89 | 2 | CC1(C)CC[C@]2(CCCCC(=O)N[C@@H](Cc3ccccc3)C(=O)O)CC[C@]3(C)C(=CC[C@@H]4[C@@]5(C)CC[C@H](OCc6ccc(C(=O)O)cc6)C(C)(C)[C@@H]5CC[C@]43C)[C@@H]2C1 | Activity (L6 [8]): 20%; Activity (L6 [9]): 40%; Activity [10]: Dose-dependent effect; Activity [11]: Active; Activity (L6 [12]): Dose-dependent effect
7 | 2.33 | 1.38 | > 40 | > 40 | > 40 | 12.4 | 2 | CC1(C)CC[C@]2(C(=O)O)CC[C@]3(C)C(=CC[C@@H]4[C@@]5(C)CC[C@H](OC(=O)CC(C)(C)C(=O)O)C(C)(C)[C@@H]5CC[C@]43C)[C@@H]2C1 | 
8 |  | 3.33 | > 40 | > 40 | > 40 | 25.8 |  | C[C@H]1[C@H](C)CC[C@]2(C(=O)O)CC[C@]3(C)C(=CC[C@@H]4[C@@]5(C)CC[C@H](O)C(C)(C)[C@@H]5CC[C@]43C)[C@H]12 [URSOLIC ACID] | 
9 | 1.33 | 1.11 | > 40 | > 40 | > 40 | 5.2 | 2 | CC1(C)CC[C@]2(CCCCC(=O)O)CC[C@]3(C)C(=CC[C@@H]4[C@@]5(C)CC[C@H](O)C(C)(C)[C@@H]5CC[C@]43C)[C@@H]2C1 | 
10 | 0.45 | 0.36 |  |  |  |  |  | CC1(C)CC[C@]2(CCCCC(=O)NC(Cc3ccc([N+](=O)[O-])cc3)C(=O)O)CC[C@]3(C)C(=CC[C@@H]4[C@@]5(C)CC[C@H](O)C(C)(C)[C@@H]5CC[C@]43C)[C@@H]2C1 (stereo not given in full) | 
11 | 2.1 | 2.77 | > 40 | > 40 | > 40 | 27.4 | 2 | CC1(C)CC[C@]2(CCC(=O)O)CC[C@]3(C)C(=CC[C@@H]4[C@@]5(C)CC[C@H](O)C(C)(C)[C@@H]5CC[C@]43C)[C@@H]2C1 | 
12 | 2.89 | 3.66 |  |  |  |  |  | CCOC(=O)C(=O)O[C@H]1CC[C@]2(C)[C@H]3CC=C4[C@@H]5CC(C)(C)CC[C@]5(C(=O)O)CC[C@@]4(C)[C@]3(C)CC[C@H]2C1(C)C | 
13 | > 20 | > 20 |  |  |  |  |  | C[C@H]1[C@H](C)CC[C@]2(C)CC[C@]3(C)C(=CC[C@@H]4[C@@]5(C)CC[C@@H](O)[C@](C)(C(=O)O)[C@@H]5CC[C@]43C)[C@H]12 [BOSWELLIC ACID] | 
14 | 2.86 | 4.55 |  |  |  |  |  | CC1(C)CC[C@]2(C(=O)O)CC[C@]3(C)C(=CC[C@@H]4[C@@]5(C)CC[C@H](OC(=O)C(=O)O)C(C)(C)[C@@H]5CC[C@]43C)[C@@H]2C1 | 
15 | 8.04 | 9.45 |  |  |  |  |  | C[C@H]1[C@H](C)CC[C@]2(C)CC[C@]3(C)C(=CC(=O)[C@@H]4[C@@]5(C)CC[C@@H](O)[C@](C)(C(=O)O)[C@@H]5CC[C@]43C)[C@H]12 [11-KETO BOSWELLIC ACID] | 
16 | > 20 | > 20 |  |  |  |  |  | CC1(C)CC[C@]2(C)CC[C@]3(C)[C@H](CC[C@@H]4[C@@]5(C)CC[C@H](O)C(C)(C)[C@@H]5CC[C@]43C)[C@@H]2C1 | 
17 | > 20 | > 20 |  |  |  |  |  | C[C@H]1[C@H](C)CC[C@]2(C(=O)O)CC[C@]3(C)C(=CC[C@@H]4[C@@]5(C)C[C@@H](O)[C@H](O)[C@@](C)(CO)[C@@H]5CC[C@]43C)[C@H]12 [ASIATIC ACID] | 
18 | 0.78 | 0.79 |  |  |  |  |  | CC1(C)CC[C@]2(CCCCCCCCC(=O)O)CC[C@]3(C)C(=CC[C@@H]4[C@@]5(C)CC[C@H](O)C(C)(C)[C@@H]5CC[C@]43C)[C@@H]2C1 | 
19 | 2.61 | 3 |  |  |  |  |  | CC1(C)CC[C@]2(C(=O)O)CC[C@]3(C)C(=CC[C@@H]4[C@@]5(C)CCCC(C)(C)[C@@H]5CC[C@]43C)[C@@H]2C1 | 
20 | 5.49 | 11.3 | > 40 | > 40 | > 40 | 24.6 | 2 | C[C@H]1[C@H](C)CC[C@]2(C(=O)O)CC[C@]3(C)C(=CC[C@@H]4[C@@]5(C)C[C@@H](O)[C@H](O)C(C)(C)[C@@H]5CC[C@]43C)[C@H]12 [COROSOLIC ACID] | 
21 | 4.62 | 4.31 |  |  |  |  |  | CC1(C)CC[C@]2(CCCCC(=O)N[C@@H](Cc3cnc[nH]3)C(=O)O)CC[C@]3(C)C(=CC[C@@H]4[C@@]5(C)CC[C@H](O)C(C)(C)[C@@H]5CC[C@]43C)[C@@H]2C1 | 
22 | 0.6 | 0.55 |  |  |  |  |  | COc1ccc(CC(NC(=O)CCCC[C@]23CCC(C)(C)C[C@H]2C2=CC[C@@H]4[C@@]5(C)CC[C@H](O)C(C)(C)[C@@H]5CC[C@@]4(C)[C@]2(C)CC3)C(=O)O)cc1 (stereo not given in full) | 
23 | 0.61 | 0.48 |  |  |  |  |  | CC1(C)CC[C@]2(CCCCC(=O)NC(Cc3ccc(Cl)cc3)C(=O)O)CC[C@]3(C)C(=CC[C@@H]4[C@@]5(C)CC[C@H](O)C(C)(C)[C@@H]5CC[C@]43C)[C@@H]2C1 (stereo not given in full) | 
